ChEMBL document CHEMBL1146686, “Phenolic thiazoles as novel orally-active neuroprotective agents” (Bioorg Med Chem Lett, 2004)

Organism: Rattus norvegicus
Test: Compound tested to inhibit (LPO) lipid peroxidation was determined in rat brain microsomes
Type: functional
How it was run: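 Rat brain microsomes; lipid peroxidation induced by Fe2+. Antioxidant activity read as reduction of malondialdehyde formed from unsaturated fatty acid peroxidation.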

IC50 [µM] | Compound
32 | CC1=NN(c2ccccc2)C(=O)C1 [EDARAVONE]
30 | Cc1cc(C(C)(C)C)c(O)c(C(C)(C)C)c1 [BUTYLATED HYDROXYTOLUENE]
